{"source": "ChEMBL document CHEMBL1128303", "about": "“Novel non-nucleoside inhibitors of HIV-1 reverse transcriptase. 3. Dipyrido[2,3-b:2',3'-e]diazepinones” (J Med Chem, 1995)"}
{"molecular_target": "Human immunodeficiency virus type 1 reverse transcriptase (Human immunodeficiency virus 1, UniProt Q72547)", "assay": "In vitro for inhibition of HIV-1 reverse transcriptase.", "units": {"IC50": "nM"}}
{"smiles": "CN1C(=O)c2cccnc2N(C2CC2)c2ccc(Cl)nc21", "IC50": 1000}
{"smiles": "CN1C(=O)c2cccnc2N(C2CC2)c2nc(Cl)ccc21", "IC50": 90}
{"smiles": "CCN1c2cc(Br)cnc2N(C)C(=O)c2cccnc21", "IC50": 550}
{"smiles": "CCN1c2cc(C)c(C)nc2N(C)C(=O)c2cccnc21", "IC50": 190}
{"smiles": "CCN1c2ncc(Br)cc2C(=O)N(C)c2cccnc21", "IC50": 1300}
{"smiles": "CN1C(=O)c2cccnc2N(C2CC2)c2ncc(Cl)cc21", "IC50": 290}
{"smiles": "CCN1c2nc(C)ccc2C(=O)N(C)c2cccnc21", "IC50": 1000}
{"smiles": "CCN1c2cccnc2N(C)C(=O)c2cccnc21", "IC50": 1300}
{"smiles": "CCN1c2cc(C)c(C)nc2N(C)C(=O)c2cc(N)cnc21", "IC50": 150}
{"smiles": "CCN1c2ncc(N)cc2C(=O)N(C)c2cccnc21", "IC50": 130}
{"smiles": "CN1C(=O)c2cccnc2N(C2CC2)c2cc(Cl)cnc21", "IC50": 760}
{"smiles": "CCN1c2ncccc2C(=O)N(C)c2ccc(-c3cccc(N)c3)nc21", "IC50": 70}
{"smiles": "CCN1c2ccc(C)nc2N(C)C(=O)c2cccnc21", "IC50": 1760}
{"smiles": "CCN1c2cccnc2N(C)C(=O)c2cc(N)cnc21", "IC50": 280}
{"molecular_target": "Human immunodeficiency virus type 1 reverse transcriptase (Human immunodeficiency virus 1) (UniProt Q72547)", "assay": "In vitro for inhibition of HIV-1 reverse transcriptase at 1 uM", "summary_of_the_method": "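Compounds were first screened as percent enzyme inhibition at a single 1 μM concentration. IC50 was not determined for compounds giving under 35% inhibition at 1 μM.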", "units": {"inhibition": "%"}}
{"smiles": "CCN1c2cccnc2N(C)C(=O)c2cc(Br)cnc21", "inhibition": "< 35"}
{"smiles": "CCN1c2cc(-c3cccc(N)c3)cnc2N(C)C(=O)c2cccnc21", "inhibition": "< 35"}
{"smiles": "CCN1c2cccnc2N(C)C(=O)c2ccc(C)nc21", "inhibition": "< 35"}
{"smiles": "CCN1c2ccc([N+](=O)[O-])nc2N(C)C(=O)c2cccnc21", "inhibition": "< 35"}
{"smiles": "CCN1c2cc(Br)c(Br)nc2N(C)C(=O)c2cccnc21", "inhibition": "< 35"}
{"smiles": "CCN1c2ncccc2C(=O)N(C)c2nccc(C)c21", "inhibition": "< 35"}
{"smiles": "CCN1c2ncccc2C(=O)N(C)c2cc([N+](=O)[O-])cnc21", "inhibition": "< 35"}
